STK33 inh = blocks human STK33 kinase activity | purified STK33, MBP phosphorylation, ADP-Glo luminescence | inhibition, % at 10 µM | Q9BYT3 | actives 0.073% (n = 320,000);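 active = inhibition at or above 25%, using the most active replicate where run in duplicate; inactive = inhibition below 25%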
MEKK3 PB1 HTS = MEKK3-MEK5 PB1 interaction, increase or decrease | binding response (% of control), % at 10 µM | actives 1.4% (n = 290,000) | bead-based flow cytometry, Alexa488-MEK5 binding to MEKK3; actives lie on both sides; 0 = blocked by unlabeled MEK5, 100 = vehicle;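 active = binding response more than 3 SD above or below the average of its plate-row segment, actives on both sides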;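 note: Alexa488 bead fluorescence after subtracting the streptavidin-only scavenger bead signal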
Target sequence (Q99759 whole entry, looked up): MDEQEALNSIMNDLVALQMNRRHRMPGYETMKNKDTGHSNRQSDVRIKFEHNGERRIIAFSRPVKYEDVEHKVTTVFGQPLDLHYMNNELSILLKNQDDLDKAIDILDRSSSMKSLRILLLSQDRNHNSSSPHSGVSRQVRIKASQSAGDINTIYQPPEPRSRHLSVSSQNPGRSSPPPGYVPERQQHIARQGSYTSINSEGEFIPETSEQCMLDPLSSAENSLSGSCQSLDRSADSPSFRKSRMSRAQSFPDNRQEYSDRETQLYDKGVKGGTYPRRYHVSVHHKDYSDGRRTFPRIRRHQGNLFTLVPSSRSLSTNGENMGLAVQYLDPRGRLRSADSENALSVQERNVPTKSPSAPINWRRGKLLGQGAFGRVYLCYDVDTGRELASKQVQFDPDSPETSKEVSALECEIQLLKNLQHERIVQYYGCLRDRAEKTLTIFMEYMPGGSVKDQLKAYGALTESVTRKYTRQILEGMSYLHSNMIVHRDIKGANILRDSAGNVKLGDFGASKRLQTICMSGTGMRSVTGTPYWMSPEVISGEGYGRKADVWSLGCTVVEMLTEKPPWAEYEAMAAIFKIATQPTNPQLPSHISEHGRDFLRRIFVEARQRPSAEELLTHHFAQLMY
GSK3beta inhib = inhibitors of human GSK3beta kinase; GST-GSK3beta kinase, ADP-Glo luminescence, 60 min; stronger effect = lower value; activity score (negative = inhibition), % at 10 µM; actives 0.038% (n = 300,000);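 active = more than half of replicate wells score below -50%, meaning over 50% inhibition versus plate controls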
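Assay system: GST-fused GSK3beta enzyme, cell-free / Medium: Tris pH 7.5 buffer with MgCl2, DTT, BSA, heparin / Also added: peptide substrate plus 25 µM ATP (final) / Compound: 10 µM single point / Timing: kinase reaction with compound 60 min at room temperature / Detection: ADP-Glo luminescence / Benchmarks: DMSO neutral wells and GW8510 at 20 µM as positive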
GSK3A inh = blocks human GSK-3 alpha kinase; P49840; ADP-Glo luminescence, 60 min; inhibition, % at 10 µM; actives 0.1% (n = 320,000); AID 2650;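 active = more than half of replicates show inhibition above 20%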;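 note: GST-tagged GSK-3 alpha with peptide substrate and 25 µM ATP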
MEKK2mut PB1 HTS = signal of MEK5 binding to mutant human MEKK2 PB1 domain. bead flow cytometry, Alexa488-MEK5 binding to MEKK2 mutant. actives 0.35% (n = 290,000). percent response, % at 10 µM. AID 1530; in the data active = percent response above about 24%, passing the limit was not always enough
MEKK2 WT-MEK5 = raises or lowers MEK5 binding to wildtype human MEKK2 PB1 domain. Q9Y2U5. bead flow cytometry, Alexa488-MEK5 binding to MEKK2 WT; actives lie on both sides. binding response (% of control), % at 10 µM. actives 1.1% (n = 290,000); in the data active = binding response below about 67% or above about 130%
MEKK2wt confirm = raises or lowers MEK5 binding to wildtype human MEKK2, retest | bead flow cytometry, Alexa488-MEK5 binding to MEKK2 WT; actives lie on both sides | binding response (% of control), % at 10 µM | AID 1892 | actives 2.4% (n = 5,900) | shares compounds with MEKK3 PB1 HTS; in the data active = binding response below about 16% or above about 210%; inactive = in between
MEKK2mut confirm = signal of MEK5 binding to mutant human MEKK2, retest. percent response, % at 10 µM. actives 2% (n = 5,900). AID 1893. bead flow cytometry, Alexa488-MEK5 binding to MEKK2 mutant. shares compounds with MEKK3 PB1 HTS; in the data active = percent response mostly above about 71%, no sharp cut-off; inactive = mostly below about 38%;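 note: higher means compound restores mutant binding toward wildtype level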
MEKK3 confirm = confirmation of inhibitors of MEK5 binding to human MEKK3 | actives 1.8% (n = 5,900) | bead flow cytometry, Alexa488-MEK5 binding to MEKK3; stronger effect = lower value | binding response (% of control), % at 10 µM | shares compounds with MEKK3 PB1 HTS;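 active = binding response below 72% of control, or above a set upper limit, though filed actives all read lower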
A number is an active result; 0 = inactive; - = no result shown; [ ] = dose if it differs, or a comment. In the library only some 2.1% were active in any assay of this set; here they are far more common.

SMILES	STK33 inh	MEKK3 PB1 HTS	GSK3beta inhib	GSK3A inh	MEKK2mut PB1 HTS	MEKK2 WT-MEK5	MEKK2wt confirm	MEKK2mut confirm	MEKK3 confirm
Fc1ccccc1N1CCN(C(c2ccncc2)c2nnnn2C2CCCC2)CC1 (stereo not given)	0	77[inhibitor]	0	0	0	0	0	0	0
N#Cc1cc([N+](=O)[O-])cnc1NCC(O)CO (stereo not given)	0	2.0[inhibitor]	0	0	0	2.0[inhibitor]	0	0	0
O=C(Nc1cccc(S(=O)(=O)N2CCCCC2)c1)Nc1ccc(Cl)cc1Cl	0	153	0	0	0	141	0	0	0
O=C(Nc1ccsc1C(=O)O)c1ccccc1	0	0	0	0	0	0	-	-	-
COc1ccc(-n2nc(C(=O)NCC(=O)NCCCN3CCC(C)CC3)c3ccccc3c2=O)cc1Cl	0	0	0	0	0	0	-	-	-
CCOc1ccccc1NC(=S)N1C2CCC1CC(NC(=O)NC13CC4CC(CC(C4)C1)C3)C2 (stereo not given)	0	72[inhibitor]	0	0	0	0	0	0	0
O=C(C1COc2ccccc2O1)N1CCN(c2nc3c(F)cc(F)cc3s2)CC1 (stereo not given)	0	-	0	0	-	-	-	-	-
CCOc1ccc(Oc2c(/C=N/NC(=O)C3CC3)c(C)nn2-c2ccccc2)cc1	0	131	0	0	0	0	0	0	0
CN(C)CCOC(=O)c1ccc2[nH]c3c(c2c1)CSCC3	0	0	0	0	0	194.0	0	0	0
COCCCNC(=O)CN(CCc1ccccc1)S(=O)(=O)c1ccccc1	0	0	0	0	0	0	-	-	-
CCOc1ccccc1NC(=O)CC1SC(=N)N(c2ccccc2)C1=O (stereo not given)	0	139.0	0	0	0	0	0	0	0
O=C(NCCOc1ccccc1F)C1CCC(=O)N(CCc2cccc(F)c2)C1 (stereo not given)	0	0	0	0	0	0	-	-	-
CC(=O)C1=C(C)NC(SCC(N)=O)=C(C#N)C1c1sccc1C (stereo not given)	0	76.0[inhibitor]	0	0	0	0	0	0	0
O=C(NCCc1ccccc1)/C(=C\c1cccc([N+](=O)[O-])c1)NC(=O)c1ccco1	0	0	0	0	0	0	-	-	-
CC(=O)c1ccc(OCCCC(=O)OCc2nnc(-c3ccc(Cl)cc3)o2)cc1	0	0	0	0	0	0	-	-	-
O=C(NS(=O)(=O)c1ccc(Cl)s1)c1ccccc1	0	0	0	0	0	193.0	0	0	0
CCC(C)N(C(=O)c1csnn1)C(C(=O)NCc1ccc(F)cc1)c1ccccc1 (stereo not given)	0	0	-	0	0	0	-	-	-
COc1cc2ccccc2cc1C(=O)NC(=S)Nc1cccc(C(=O)O)c1C	0	0	0	0	0	0	-	-	-
CC(=O)Nc1nc(NC(=O)/C=C/c2ccccc2)n(-c2ccccc2)n1	0	140.0	0	0	0	0	0	0	0
O=C(OCc1nnc(-c2ccc(Cl)cc2)o1)c1ccncc1	0	0	0	0	0	0	-	-	-
Cc1cc(-c2csc(N)n2)c(C)n1C	0	0	0	0	0	0	-	-	-
O=C(Nc1ccccc1F)C(=O)c1cn(CC(=O)N2CCCCC2)c2ccccc12	0	44[inhibitor]	0	0	0	0	0	0	0
O=C(NCc1ccccc1C(F)(F)F)C1CC(c2ccc(C(F)(F)F)cc2)=NO1 (stereo not given)	0	81[inhibitor]	0	0	0	0	0	0	0
Cc1ccc(SCc2cc(=O)[nH]c(/N=C(\N)Nc3cccc4ccccc34)n2)cc1	0	137	0	0	0	0	0	0	0
CCc1ccc2nc(NC(=O)CN3C(=O)NC4(CCCC4)C3=O)sc2c1	0	-	-	0	-	-	-	-	-
SMILES	STK33 inh	MEKK3 PB1 HTS	GSK3beta inhib	GSK3A inh	MEKK2mut PB1 HTS	MEKK2 WT-MEK5	MEKK2wt confirm	MEKK2mut confirm	MEKK3 confirm
Cc1oc(-c2ccccc2)cc1C(=O)NCc1ccncc1	0	0	0	0	0	56[inhibitor]	0	0	0
Cc1ccc(NC(=S)N/N=C2\CC(C)(C)Oc3ccc(O)cc32)cc1	0	0	0	-	0	0	-	-	-
Cc1ccc(S(=O)(=O)N2CCCN(C(=O)OC(C)(C)C)CC2)cc1	0	0	0	0	0	0	-	-	-
CC1CN(CCOc2ccc(Cl)cc2Cl)CC(C)O1 (stereo not given)	0	0	0	0	0	0	-	-	-
O=C(NCC1CCCN(C2Cc3ccccc3C2)C1)c1cccs1 (stereo not given)	0	0	0	0	0	0	-	-	-
O=C1OC(c2ccccc2)=C/C1=C\N1CCOCC1	0	2.0[inhibitor]	0	0	0	2.0[inhibitor]	0	0	0
CCc1ccc(N=CC23c4ccccc4C(c4ccccc42)C2C(=O)N(c4ccc(OC)cc4)C(=O)C23)cc1 (stereo not given)	0	81[inhibitor]	0	0	0	0	0	0	0
CCOc1cc(CNCCc2ccc(S(N)(=O)=O)cc2)ccc1OCc1ccccc1	0	0	0	0	0	0	-	-	-
Clc1ccc(-c2csc(N/N=C/c3ccc4c(c3)OCO4)n2)cc1	0	136.0	0	0	0	0	0	0	0
Cc1cccc(-c2nc(C#N)c(NCc3ccco3)o2)c1	0	0	0	0	0	0	-	-	-
COC(=O)C1=C(C(=O)OC)[C@@H]2N(C)c3ccc(OC)cc3[C@@]23C[C@@H](C(=O)OC)N(C(=O)NC2CCCCC2)C3=N1	0	2.0[inhibitor]	0	0	0	3.0[inhibitor]	0	0	0
CN1CCN(CCCN2c3ccccc3Sc3ccc(C(F)(F)F)cc32)CC1	0	0	0	0	0	168.0	0	0	0
COc1ccc(-c2nc(SC(CC(=O)NCc3ccccc3)c3ccc(OC)c(OC)c3)n[nH]2)cc1 (stereo not given)	0	128	0	0	0	0	0	0	0
CCCN1CCN(CCCNC(=S)Nc2ccc3nc(N4CCN(CC)CC4)cc(C)c3c2)CC1	0	0	0	0	0	0	-	-	-
CC(=O)c1cccc(NC(=O)C(C)OC(=O)c2cc(=O)[nH]c3ccccc23)c1 (stereo not given)	0	-	0	0	-	-	-	-	-
CC(=O)c1sc2nc(-c3ccccc3)cc(C)c2c1N	0	0	0	0	0	0	-	-	-
COc1ccccc1NC(=O)CN1CCN(CC(=O)Nc2ccc3c(c2)OCCO3)CC1	0	0	-	0	24	0	0	0	0
CC1(C)CC(=O)C=C(Nc2ccc([N+](=O)[O-])cc2)C1	0	0	0	0	0	0	-	-	-
O=C(Nn1c(O)c(C=C2N=c3ccccc3=N2)sc1=S)c1ccccc1	0	0	0	-	0	17[inhibitor]	0	0	0
O=C(O)c1sccc1S(=O)(=O)N1CCN(c2ccc(C(F)(F)F)cn2)CC1	0	0	0	0	0	0	-	-	-
O=C1C(=O)N(CCCO)C(c2ccc(Br)cc2)/C1=C(\O)c1ccc(Br)cc1 (stereo not given)	0	0	0	0	28	0	0	0	0
COc1ccc(-c2ccnc(SCC(=O)c3ccc(Cl)cc3)n2)cc1	0	0	0	0	0	0	-	-	-
